# Assay results published in ChEMBL document CHEMBL3425425, “6-Substituted sulfocoumarins are selective carbonic anhdydrase IX and XII inhibitors with significant cytotoxicity against colorectal cancer cells” (J Med Chem, 2015).
# Active and inactive are the calls of the source. The calls are words filed in the database; no cut-off is given here.
# Test system: HT-29
# Test: Cytotoxicity against human HT-29 cells assessed as reduction in cell viability at 30 to 300 uM incubated for 16 to 72 hrs under hypoxic conditions by MTT assay
# Type: functional, cell-based
# Conditions: not given
# Outline: (§1)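 Cells were kept in high-glucose DMEM with 20% FBS at 37 °C, seeded at 1 × 10^4/well and treated 24 h later at 0–300 μM (0, 30, 100, 300) for 16, 48 or 72 h. Incubation was in a hypoxic chamber (0.1% O2, 5% CO2, residual N2). Viability was measured by MTT (1 mg/mL, 30 min, 37 °C), with DMSO-solubilized formazan read at 550 nm and expressed against untreated control = 100%. Mean ± SEM of three experiments.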
row,SMILES,Activity
1,C[N+](C)(C)c1ccc2c(c1)C=CS(=O)(=O)O2,inactive
2,O=C(Nc1ccc2c(c1)C=CS(=O)(=O)O2)c1ccncc1,inactive

# Biological target: Carbonic anhydrase 1 (Homo sapiens, UniProt P00915)
# Sequence (P00915 whole entry): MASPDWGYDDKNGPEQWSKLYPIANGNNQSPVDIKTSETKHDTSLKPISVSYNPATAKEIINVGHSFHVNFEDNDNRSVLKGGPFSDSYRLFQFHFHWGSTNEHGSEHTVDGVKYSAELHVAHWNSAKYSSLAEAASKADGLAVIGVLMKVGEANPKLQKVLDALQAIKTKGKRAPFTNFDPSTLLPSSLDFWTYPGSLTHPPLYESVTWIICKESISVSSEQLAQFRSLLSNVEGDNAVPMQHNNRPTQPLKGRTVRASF
# Test: Inhibition of human recombinant carbonic anhdydrase-1 expressed in Escherichia coli pre-incubated for 6 hrs by stopped-flow CO2 hydration assay
# Conditions: not given
row,SMILES,Ki [µM]
1,O=C(Nc1ccc2c(c1)C=CS(=O)(=O)O2)c1ccccc1Br,> 10
2,O=C(Nc1ccc2c(c1)C=CS(=O)(=O)O2)c1cccnc1,> 10
3,O=C(Nc1ccc2c(c1)C=CS(=O)(=O)O2)c1cccs1,> 10
4,N#Cc1ccc2c(c1)C=CS(=O)(=O)O2,> 10
5,O=C(Nc1ccc2c(c1)C=CS(=O)(=O)O2)c1ccccc1I,> 10
6,O=C(Cc1ccccc1)Nc1ccc2c(c1)C=CS(=O)(=O)O2,> 10
7,C[N+](C)(C)c1ccc2c(c1)C=CS(=O)(=O)O2,> 10
8,O=C(Nc1ccc2c(c1)C=CS(=O)(=O)O2)c1ccncc1,> 10
9,COc1ccc2c(c1)C=CS(=O)(=O)O2,> 10

# The remaining lines, values ahead:
row,Ki [µM],SMILES
1,> 10,Cc1ccc(C(=O)Nc2ccc3c(c2)C=CS(=O)(=O)O3)cc1
2,> 10,CC(C)(C)C(=O)Nc1ccc2c(c1)C=CS(=O)(=O)O2
3,> 10,O=C(Nc1ccc2c(c1)C=CS(=O)(=O)O2)c1ccco1
4,> 10,O=C(Nc1ccc2c(c1)C=CS(=O)(=O)O2)c1ccccc1
5,> 10,CC(=O)Nc1ccc2c(c1)C=CS(=O)(=O)O2

# Test system: HT-29
# Test: Cytotoxicity against human HT-29 cells assessed as reduction in cell viability at 100 uM incubated for 72 hrs under normoxic conditions by MTT assay
# Type: functional, cell-based
# Conditions: not given
# Outline: (§2)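 HT-29 cells were grown in high-glucose DMEM with 20% FBS at 37 °C and plated at 1 × 10^4/well. After 24 h they were exposed to 0, 30, 100 or 300 μM for 16, 48 or 72 h in normoxia (20% O2, air, 5% CO2). Washed cells got 1 mg/mL MTT for 30 min at 37 °C, formazan was dissolved in DMSO and A550 read. Untreated set at 100%. Quadruplicates, ≥3 cell batches; mean ± SEM.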
row,SMILES,Activity
1,O=C(Nc1ccc2c(c1)C=CS(=O)(=O)O2)c1ccccc1Br,Active

# Test system: HT-29
# Test: Cytotoxicity against human HT-29 cells assessed as reduction in cell viability at 30 to 300 uM incubated for 16 to 72 hrs under normoxic conditions by MTT assay
# Type: functional, cell-based
# Conditions: not given
# Outline: as §2
row,SMILES,Activity
1,C[N+](C)(C)c1ccc2c(c1)C=CS(=O)(=O)O2,inactive
2,O=C(Nc1ccc2c(c1)C=CS(=O)(=O)O2)c1ccncc1,inactive

# Test system: HT-29
# Test: Cytotoxicity against human HT-29 cells assessed as cell viability at 30 uM incubated for 72 hrs under normoxic conditions by MTT assay
# Type: functional
# Conditions: HT-29, 72 h, read-out: Activity
# Outline: as §2
row,SMILES,viability at 30 µM [%]
1,O=C(Nc1ccc2c(c1)C=CS(=O)(=O)O2)c1ccccc1,43

# Test system: HT-29
# Test: Cytotoxicity against human HT-29 cells assessed as reduction in cell viability at 100 uM incubated for 72 hrs under hypoxic conditions by MTT assay
# Type: functional, cell-based
# Conditions: not given
# Outline: as §1
row,SMILES,Activity
1,O=C(Nc1ccc2c(c1)C=CS(=O)(=O)O2)c1ccccc1Br,Active

# Test system: HT-29
# Test: Cytotoxicity against human HT-29 cells assessed as cell viability at 100 uM incubated for 16 hrs under normoxic conditions by MTT assay
# Type: functional
# Conditions: HT-29, 16 h, read-out: Activity
# Outline: as §2
row,SMILES,viability at 100 µM [%]
1,O=C(Nc1ccc2c(c1)C=CS(=O)(=O)O2)c1ccccc1,52

# Test system: HT-29
# Test: Cytotoxicity against human HT-29 cells assessed as cell viability at 100 uM incubated for 72 hrs under normoxic conditions by MTT assay
# Type: functional
# Conditions: HT-29, 72 h, read-out: Activity
# Outline: as §2
row,SMILES,viability at 100 µM [%]
1,O=C(Nc1ccc2c(c1)C=CS(=O)(=O)O2)c1ccccc1,40

# Biological target: Carbonic anhydrase 9 (Homo sapiens, UniProt Q16790)
# Test: Inhibition of human recombinant carbonic anhdydrase-9 expressed in Escherichia coli pre-incubated for 6 hrs by stopped-flow CO2 hydration assay
# Conditions: not given
row,SMILES,Ki [nM]
1,O=C(Nc1ccc2c(c1)C=CS(=O)(=O)O2)c1ccccc1Br,9.7
2,O=C(Nc1ccc2c(c1)C=CS(=O)(=O)O2)c1cccnc1,10.5
3,O=C(Nc1ccc2c(c1)C=CS(=O)(=O)O2)c1cccs1,29.5
4,N#Cc1ccc2c(c1)C=CS(=O)(=O)O2,33.8
5,O=C(Nc1ccc2c(c1)C=CS(=O)(=O)O2)c1ccccc1I,9.1
6,O=C(Cc1ccccc1)Nc1ccc2c(c1)C=CS(=O)(=O)O2,81.3
7,C[N+](C)(C)c1ccc2c(c1)C=CS(=O)(=O)O2,9.6
8,O=C(Nc1ccc2c(c1)C=CS(=O)(=O)O2)c1ccncc1,7.7
9,COc1ccc2c(c1)C=CS(=O)(=O)O2,42.1

# Next, values leading:
row,Ki [nM],SMILES
1,9,Cc1ccc(C(=O)Nc2ccc3c(c2)C=CS(=O)(=O)O3)cc1
2,5.6,CC(C)(C)C(=O)Nc1ccc2c(c1)C=CS(=O)(=O)O2
3,33,O=C(Nc1ccc2c(c1)C=CS(=O)(=O)O2)c1ccco1
4,6.6,O=C(Nc1ccc2c(c1)C=CS(=O)(=O)O2)c1ccccc1
5,17.2,CC(=O)Nc1ccc2c(c1)C=CS(=O)(=O)O2

# Test system: HT-29
# Test: Cytotoxicity against human HT-29 cells assessed as reduction in cell viability at 30 uM incubated for 16 hrs under normoxic conditions by MTT assay
# Type: functional, cell-based
# Conditions: not given
# Outline: as §2
row,SMILES,Activity
1,O=C(Nc1ccc2c(c1)C=CS(=O)(=O)O2)c1ccccc1,Active

# Test system: HT-29
# Test: Cytotoxicity against human HT-29 cells assessed as reduction in cell viability at 300 uM incubated for 16 to 72 hrs under normoxic conditions by MTT assay
# Type: functional, cell-based
# Conditions: not given
# Outline: as §2
row,SMILES,Activity
1,O=C(Nc1ccc2c(c1)C=CS(=O)(=O)O2)c1ccccc1,inactive

# Biological target: Carbonic anhydrase 2 (Homo sapiens, UniProt P00918)
# Test: Inhibition of human recombinant carbonic anhdydrase-2 expressed in Escherichia coli pre-incubated for 6 hrs by stopped-flow CO2 hydration assay
# Conditions: not given
row,SMILES,Ki [µM]
1,O=C(Nc1ccc2c(c1)C=CS(=O)(=O)O2)c1ccccc1Br,> 10
2,O=C(Nc1ccc2c(c1)C=CS(=O)(=O)O2)c1cccnc1,> 10
3,O=C(Nc1ccc2c(c1)C=CS(=O)(=O)O2)c1cccs1,> 10
4,N#Cc1ccc2c(c1)C=CS(=O)(=O)O2,> 10
5,O=C(Nc1ccc2c(c1)C=CS(=O)(=O)O2)c1ccccc1I,> 10
6,O=C(Cc1ccccc1)Nc1ccc2c(c1)C=CS(=O)(=O)O2,> 10
7,C[N+](C)(C)c1ccc2c(c1)C=CS(=O)(=O)O2,> 10
8,O=C(Nc1ccc2c(c1)C=CS(=O)(=O)O2)c1ccncc1,> 10
9,COc1ccc2c(c1)C=CS(=O)(=O)O2,> 10

# Other lines, results leading:
row,Ki [µM],SMILES
1,> 10,Cc1ccc(C(=O)Nc2ccc3c(c2)C=CS(=O)(=O)O3)cc1
2,> 10,CC(C)(C)C(=O)Nc1ccc2c(c1)C=CS(=O)(=O)O2
3,> 10,O=C(Nc1ccc2c(c1)C=CS(=O)(=O)O2)c1ccco1
4,> 10,O=C(Nc1ccc2c(c1)C=CS(=O)(=O)O2)c1ccccc1
5,> 10,CC(=O)Nc1ccc2c(c1)C=CS(=O)(=O)O2

# Test system: HT-29
# Test: Cytotoxicity against human HT-29 cells assessed as cell viability at 100 uM incubated for 48 hrs under normoxic conditions by MTT assay
# Type: functional
# Conditions: HT-29, 48 h, read-out: Activity
# Outline: as §2
row,SMILES,viability at 100 µM [%]
1,O=C(Nc1ccc2c(c1)C=CS(=O)(=O)O2)c1ccccc1,60

# Test system: HT-29
# Test: Cytotoxicity against human HT-29 cells assessed as cell viability at 100 uM incubated for 72 hrs under hypoxic conditions by MTT assay
# Type: functional
# Conditions: HT-29, 72 h, read-out: Activity
# Outline: as §1
row,SMILES,viability at 100 µM [%]
1,O=C(Nc1ccc2c(c1)C=CS(=O)(=O)O2)c1ccccc1,35
